ADAM10 inh: inhibitors of human ADAM10 | recombinant ADAM10, EDANS/DABCYL FRET peptide cleavage, 3 h | inhibition, % at 7 µM | actives 0.62% (n = 370,000);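 active means inhibition above a per-campaign cutoff equal to the mean of compounds falling between control-based bounds plus 3 SD, cut at about 20% in these data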;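 further: 0% = DMSO wells while the 100% control is not disclosed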
Target sequence (O14672 214-748 limits assumed): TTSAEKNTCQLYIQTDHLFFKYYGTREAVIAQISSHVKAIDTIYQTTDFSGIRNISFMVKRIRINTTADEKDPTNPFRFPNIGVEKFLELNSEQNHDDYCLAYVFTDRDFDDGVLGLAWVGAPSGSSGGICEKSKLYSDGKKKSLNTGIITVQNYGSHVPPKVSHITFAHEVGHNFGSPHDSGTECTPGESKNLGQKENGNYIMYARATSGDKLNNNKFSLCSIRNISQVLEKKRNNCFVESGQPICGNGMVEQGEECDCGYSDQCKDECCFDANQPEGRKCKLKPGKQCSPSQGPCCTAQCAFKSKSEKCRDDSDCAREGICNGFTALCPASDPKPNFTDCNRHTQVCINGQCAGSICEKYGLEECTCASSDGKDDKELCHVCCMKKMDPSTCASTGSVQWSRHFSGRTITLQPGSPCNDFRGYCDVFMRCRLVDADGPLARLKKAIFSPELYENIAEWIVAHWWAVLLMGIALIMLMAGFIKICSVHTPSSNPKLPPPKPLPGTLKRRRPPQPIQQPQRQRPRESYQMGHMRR
CendR NRP1 mod: alters CendR peptide binding to human NRP-1. FAM-RPARPAR peptide binding to NRP-1, fluorescence polarization. O14786. AID 602438. inhibition, % at 25 µM. actives 0.85% (n = 360,000);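 active means inhibition or corrected inhibition above about 18%, plus a signal ratio from 0.5 to 1.5, limit read from the data, passing the limit was not always enough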
ADAM17 inh: inhibitors of human ADAM17; P78536; recombinant ADAM17, EDANS/DABCYL FRET peptide cleavage; inhibition, % at 6.95 µM; actives 0.83% (n = 370,000); AID 720648;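 active means inhibition above the mean of compounds lying between control limits plus 3 SD, set per campaign, cut at about 8.5% in these data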;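 further: 0% = DMSO-only wells as the low control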
FAS-TE inh: FAS thioesterase (human) inhibition; P49327; recombinant FAS-TE, OMFH fluorogenic substrate, fluorescence endpoint; inhibition, % at 15 µM; actives 0.67% (n = 360,000); AID 602261;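 active means compounds whose normalised, plate-corrected inhibition of enzyme fluorescence in the single-dose primary screen is 50% or more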;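 further: 0% = DMSO with enzyme and 100% = substrate without enzyme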
Arrestin-AP2 inh: inhibitors of human beta-arrestin and AP2 interaction; inhibition, % at 10 µM; AID 504490; actives 0.31% (n = 340,000); FITC-arrestin peptide / GST-AP2 beads, flow cytometry; AP2 beta2 appendage carries R879A mutation;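 active means inhibition above a set limit, near 3 SD of compounds lacking own fluorescence, cut at about 54% in these data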;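 further: plate controls were DMSO wells for no effect and 5 µM unlabelled arrestin peptide for full effect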
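Material – AP2 appendage R879A on GSH beads · Buffer or medium – PBS with 0.05% Tween 20 and 0.1% BSA · Probe or stimulus – fluorescein-tagged arrestin peptide at 50 nM final · Incubation – compound with beads 12 min RT, then probe 1 h RT · Detection – high-throughput flow cytometry of beads, ex 488, em 535 nm · Evaluation – percent response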
CaV13 ICDI inh: Disruptors of the CACNA1D IQ motif to Ca2+-dependent inactivation inhibitor domain association, primary screening, Förster resonance energy transfer in intact living …; HEK cells, CFP/YFP FRET ICDI-IQ, plate reader, 10 min; percent FRET-ratio fall versus neutral wells; inhibition, % at 12.3 µM; actives 0.098% (n = 340,000);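 active means mean replicate inhibition of at least 30% and at least 1% of replicates passing that level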;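 further: 0% = median of the neutral control wells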
FAS-TE inh conf: FAS thioesterase (human) inhibition, confirmation; shares compounds with FAS-TE inh; inhibition, % at 15 µM; recombinant FAS-TE, OMFH fluorogenic substrate, fluorescence; AID 624325; actives 45% (n = 2,300);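 active means compounds inhibiting the enzyme by at least 50% at 15 µM in any one of the replicates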;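 further: 0% = enzyme with DMSO only and 100% = wells lacking enzyme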
ADAM10 confirm: confirmation of inhibitors of human ADAM10; inhibition, % at 6.95 µM; ADAM10 QFRET peptide cleavage, EDANS fluorescence; actives 1% (n = 2,100); shares compounds with ADAM10 inh; AID 743208;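 active means inhibition above about 20% chosen separately for each screening run, limit read from the data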;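 further: 0% = DMSO wells and 100% = marimastat wells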
ADAM17 counter: inhibits human ADAM17 in ADAM10 exosite counter-screen; shares compounds with ADAM10 inh; actives 0.5% (n = 2,100); AID 743214; ADAM17 QFRET peptide cleavage, EDANS fluorescence; inhibition, % at 6.95 µM;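 active means mean triplicate inhibition above the solvent-only control wells' mean plus 3 SD, cut at about 12% in these data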;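 further: 0% = DMSO wells and 100% = marimastat wells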
ADAM10 ctr: inhibits human ADAM10 in ADAM17 exosite counter-screen; actives 47% (n = 2,900); shares compounds with ADAM17 inh; recombinant ADAM10, EDANS/DABCYL FRET peptide cleavage, 3 h; inhibition, % at 6.95 µM;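 active means mean inhibition over the triplicate runs exceeds the activity threshold set in the earlier primary screen, cut at about 20% in these data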;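 further: 0% = DMSO wells and 100% = marimastat wells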
ADAM17 confirm: human ADAM17 inhibition, confirmation; actives 65% (n = 2,900); recombinant ADAM17, EDANS/DABCYL QFRET peptide cleavage; shares compounds with ADAM17 inh; inhibition, % at 6.95 µM;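 active means mean inhibition across replicates above the hit cutoff set in the primary screen, cut at about 8.5% in these data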;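 further: 0% = DMSO wells and 100% = marimastat wells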
* = called active by the depositor. In the library only some 2.9% were active in any assay of this set; here they are far more common.

Results for CCOC1=C2[C@@H](CN(S(=O)(=O)c3ccc(C)cc3)[C@H]2c2cccc3ccccc23)[C@H]2C(=O)N(Cc3ccccc3)C(=O)[C@H]2C1 ?
ADAM10 inh: 25*; CendR NRP1 mod: 0; ADAM17 inh: 8.8*; FAS-TE inh: 60*; CaV13 ICDI inh: -5; FAS-TE inh conf: 17; ADAM10 confirm: 8; ADAM17 counter: 2; ADAM10 ctr: 21*; ADAM17 confirm: 14*

How did O=C(c1cc(F)ccc1F)N1CCC(Oc2cccnc2)CC1 do in these assays?
ADAM10 inh: -2; ADAM17 inh: -1

How did O=C(/C=C/c1ccccc1Cl)c1ccccc(=O)c1O do in these assays?
ADAM10 inh: -9; CendR NRP1 mod: -29; ADAM17 inh: -1; FAS-TE inh: -2; Arrestin-AP2 inh: 1; CaV13 ICDI inh: -8

Results for O=S(=O)(Nc1ccc2c(c1)OCCO2)c1ccc2oc3ccccc3c2c1 ?
ADAM10 inh: 24*; CendR NRP1 mod: -4; ADAM17 inh: 11*; FAS-TE inh: 62*; Arrestin-AP2 inh: -2; FAS-TE inh conf: 47*; ADAM10 confirm: 8; ADAM17 counter: 2; ADAM10 ctr: 26*; ADAM17 confirm: 14*

How did NC(=O)[C@H]1CC2(CC(c3cccc(NC(=O)COc4ccc(Cl)cc4)c3)=NO2)CN1C(=O)C(c1ccccc1)c1ccccc1 (some centres undefined) do in these assays?
ADAM10 inh: 31*; CendR NRP1 mod: -14; ADAM17 inh: 12*; FAS-TE inh: 73*; Arrestin-AP2 inh: -6; CaV13 ICDI inh: -7; FAS-TE inh conf: 21; ADAM10 confirm: 12; ADAM17 counter: 4; ADAM10 ctr: 30*; ADAM17 confirm: 15*

How did COc1ccc(CN2C3=NC(c4ccccc4)CC(=O)N3/C(=C\c3ccccc3)C2c2ccccc2)c(OC)c1 (centres undefined) do in these assays?
ADAM10 inh: 6; ADAM17 inh: 2

What do the screens show for `C[C@@]12C(=O)Nc3cc(F)c(F)cc3C(=O)N1[C@H]1c3ccccc3OC[C@@H]1[C@@H]2c1ccccc1`?
ADAM10 inh: 21*; CendR NRP1 mod: 4; ADAM17 inh: 10*; FAS-TE inh: 76*; Arrestin-AP2 inh: -5; CaV13 ICDI inh: -10; FAS-TE inh conf: 44*; ADAM10 confirm: 7; ADAM17 counter: 4

What do the screens show for `CCCS(=O)(=O)NC(=O)C1(C)CCCN(C(=O)c2ccc3ccccc3c2)C1` (centres undefined)?
ADAM10 inh: -14; CendR NRP1 mod: -1; ADAM17 inh: 1; FAS-TE inh: -8; CaV13 ICDI inh: -5

How did O=C(NC(Cc1c[nH]c2ccccc12)C(=O)Nc1ccc(F)c([N+](=O)[O-])c1)c1cccs1 (centres undefined) do in these assays?
ADAM10 inh: 20*; CendR NRP1 mod: -2; ADAM17 inh: 8; FAS-TE inh: 63*; Arrestin-AP2 inh: 1; CaV13 ICDI inh: -2; FAS-TE inh conf: 63*; ADAM10 confirm: 4; ADAM17 counter: 2

How did CCN1C(=O)[C@H]2[C@@H](c3ccc(C)cc3)N3C(=O)N(c4cccc(C)c4)C(=O)[C@@]3(Cc3ccccc3)[C@H]2C1=O do in these assays?
ADAM10 inh: 0; CendR NRP1 mod: -6; ADAM17 inh: -2; FAS-TE inh: 4; Arrestin-AP2 inh: -4; CaV13 ICDI inh: -10

Results for C[C@@H]1CN([C@H](C)CO)C(=O)c2cc(NC(=O)Nc3ccc(F)cc3)ccc2O[C@@H](C)CCCCO[C@H]1CN(C)S(=O)(=O)c1cccs1 ?
ADAM10 inh: 30*; CendR NRP1 mod: -20; ADAM17 inh: 8.9*; FAS-TE inh: 81*; CaV13 ICDI inh: -8; FAS-TE inh conf: 78*; ADAM10 confirm: 5; ADAM17 counter: 2; ADAM10 ctr: 42*; ADAM17 confirm: 21*

What do the screens show for `COc1ccc(CCNC(=O)Cn2nc(-c3ccccc3)ccc2=O)cc1`?
ADAM10 inh: -7; ADAM17 inh: 0

What do the screens show for `CCN(CC)C(=O)CSc1nc2c(sc(=S)n2-c2ccc(C)cc2C)c(=O)[nH]1`?
ADAM10 inh: 10; CendR NRP1 mod: -8; ADAM17 inh: 3; FAS-TE inh: -1; Arrestin-AP2 inh: 12; CaV13 ICDI inh: -4

How did CCCN(CC(=O)Nc1cc(Cl)cc(Cl)c1)CC(=O)Nc1ccc(F)c(F)c1F do in these assays?
ADAM10 inh: 28*; CendR NRP1 mod: -17; ADAM17 inh: 13*; FAS-TE inh: 51*; Arrestin-AP2 inh: -5; CaV13 ICDI inh: -5; FAS-TE inh conf: 34; ADAM10 confirm: 12; ADAM17 counter: 3

What do the screens show for `C[C@H]1C2CC(OC(=O)Nc3ccc(C(F)(F)F)cc3)C(C2)[C@H]2CCCCN21` (some centres undefined)?
ADAM10 inh: -1; ADAM17 inh: 0

What do the screens show for `Clc1ccc([C@H]2OC[C@@]3(CNCc4ccccc4)CS[C@H](c4ccc(Cl)cc4)N23)cc1`?
ADAM10 inh: 4; ADAM17 inh: 2
